Columns and labels:
[1] = test system: MMP-13 expressing SFs; test: Fluorescence microscopy of beacon uptake and activation, SFs; format: cell-based, human; details: 2.5 μM, 24 h incubation, fluorescence microscopy Cy5 channel
In short: (§1)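 Cells (patient-derived SFs or donated HUVECs) seeded at 5 × 10^3 per well in 8-chamber slides. After 24 h the medium was changed and test compound added to 2.5 µM final for a further 24 h. Cells washed, fixed in 4% paraformaldehyde for 20 min and mounted with DAPI. Imaged on an inverted microscope: Cy5 620/60 ex, 665 long-pass em; exposure 200 ms for SFs, 1500 ms for HUVECs.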

[2] = test system: HUVECs; test: Fluorescence microscopy of beacon uptake and activation, HUVECs; format: cell-based, human; details: 2.5 μM, 24 h incubation, fluorescence microscopy Cy5 channel
In short: as §1

Pyro-glgfrvgk-BHQ3 [DPPMMP13B]
Intracellular pyro fluorescence in MMP-13 + SFs [1]: negligible fluorescence | Intracellular pyro fluorescence in HUVECs (negligible MMP-13 expression) [2]: negligible fluorescence

Reference: publication PMC10131263 (Chemical & Biomedical Imaging, 2023)
